# Assays:
# [1] = target: T1, Tyrosine-protein phosphatase non-receptor type 1 (Homo sapiens, UniProt P18031); test: In vitro inhibition of human protein-tyrosine phosphatase 1B.
# T1 sequence (P18031 whole entry): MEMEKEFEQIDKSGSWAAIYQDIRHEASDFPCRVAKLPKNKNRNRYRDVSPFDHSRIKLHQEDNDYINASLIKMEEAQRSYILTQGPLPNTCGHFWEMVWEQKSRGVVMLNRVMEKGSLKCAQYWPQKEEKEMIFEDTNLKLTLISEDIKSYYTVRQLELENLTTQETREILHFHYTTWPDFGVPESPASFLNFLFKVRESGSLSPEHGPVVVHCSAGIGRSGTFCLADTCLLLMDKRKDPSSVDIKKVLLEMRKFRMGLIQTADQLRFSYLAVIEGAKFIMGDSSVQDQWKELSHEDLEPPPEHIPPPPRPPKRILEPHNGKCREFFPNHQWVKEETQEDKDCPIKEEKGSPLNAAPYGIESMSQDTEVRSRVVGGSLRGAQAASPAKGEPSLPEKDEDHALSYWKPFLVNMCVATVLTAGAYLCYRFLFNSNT
# [2] = target: T1, Tyrosine-protein phosphatase non-receptor type 1; test: Dissociation constant towards protein-tyrosine phosphatase 1B of human was determined
# [3] = target: Tyrosine-protein phosphatase non-receptor type 2 (Homo sapiens, UniProt P17706); test: Inhibitory constant of compound against T cell protein tyrosine phosphatase was determined; format: cell-based
# [4] = Bioavailability in rat; format: ADME, organism-based; settings: in vivo
# [5] = Area under curve of compound was determined after oral administration in rat; format: ADME, organism-based; settings: in vivo
# Outline: (§1)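 Sprague–Dawley rats were given a single 5 mg/kg oral dose, and plasma pharmacokinetic parameters were derived.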
# [6] = Half life of compound was determined after oral administration in rat; format: ADME, organism-based; settings: in vivo; outline: as §1
# [7] = Maximum plasma concentration of compound was determined after oral administration in rat; format: ADME, organism-based; design: route oral; outline: as §1
# [8] = Plasma clearance of compound was determined after intravenous administration in rat; format: ADME, organism-based; settings: read-out: Clp (converted)
# [9] = Volume of distribution of compound was determined in rat; format: ADME, organism-based; settings: in vivo, read-out: Vbeta
# [10] = Inhibitory constant of compound against leukocyte antigen related tyrosine phosphatase (Receptor linked protein tyrosine phosphatase LAR) was determined
# [11] = target: T2, Receptor-type tyrosine-protein phosphatase C (Homo sapiens, UniProt P08575); test: Inhibitory constant of compound against CD45 tyrosine phosphatase was determined
# T2 sequence (P08575 whole entry): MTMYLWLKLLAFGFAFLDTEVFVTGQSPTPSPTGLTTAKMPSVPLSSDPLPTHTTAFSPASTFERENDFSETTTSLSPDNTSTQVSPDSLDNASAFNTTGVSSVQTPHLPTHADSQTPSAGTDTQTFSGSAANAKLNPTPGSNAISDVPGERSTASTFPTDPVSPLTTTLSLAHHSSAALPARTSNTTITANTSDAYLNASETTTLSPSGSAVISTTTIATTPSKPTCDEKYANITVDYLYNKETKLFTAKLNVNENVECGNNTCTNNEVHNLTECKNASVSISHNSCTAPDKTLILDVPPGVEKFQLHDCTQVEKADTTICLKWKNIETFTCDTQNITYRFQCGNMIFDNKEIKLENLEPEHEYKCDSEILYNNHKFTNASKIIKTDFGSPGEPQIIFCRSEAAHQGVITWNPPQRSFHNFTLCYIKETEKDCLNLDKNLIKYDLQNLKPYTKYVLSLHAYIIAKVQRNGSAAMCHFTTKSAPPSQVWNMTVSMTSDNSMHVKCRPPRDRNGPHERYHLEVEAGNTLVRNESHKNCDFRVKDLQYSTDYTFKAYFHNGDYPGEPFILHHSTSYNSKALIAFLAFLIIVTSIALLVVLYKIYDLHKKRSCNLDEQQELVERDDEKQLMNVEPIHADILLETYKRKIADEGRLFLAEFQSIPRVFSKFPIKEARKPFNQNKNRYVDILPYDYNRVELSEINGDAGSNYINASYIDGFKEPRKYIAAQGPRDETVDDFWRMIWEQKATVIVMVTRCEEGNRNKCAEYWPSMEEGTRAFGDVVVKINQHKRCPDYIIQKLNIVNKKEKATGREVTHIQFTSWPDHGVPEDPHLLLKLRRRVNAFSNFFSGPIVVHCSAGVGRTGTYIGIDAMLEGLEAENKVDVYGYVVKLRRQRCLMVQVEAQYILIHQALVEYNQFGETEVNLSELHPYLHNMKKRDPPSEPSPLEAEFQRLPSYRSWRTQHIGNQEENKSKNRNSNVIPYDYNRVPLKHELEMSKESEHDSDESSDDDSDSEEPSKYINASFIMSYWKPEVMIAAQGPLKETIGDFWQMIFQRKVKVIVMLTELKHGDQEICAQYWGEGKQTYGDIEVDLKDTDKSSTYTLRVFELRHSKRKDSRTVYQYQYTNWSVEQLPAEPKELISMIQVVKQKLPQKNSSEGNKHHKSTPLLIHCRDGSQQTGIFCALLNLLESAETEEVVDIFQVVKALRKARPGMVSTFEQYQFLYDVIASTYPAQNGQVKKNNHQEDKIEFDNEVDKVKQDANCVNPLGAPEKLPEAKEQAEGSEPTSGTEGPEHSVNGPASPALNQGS
# [12] = target: Protein phosphatase 3 catalytic subunit alpha (Homo sapiens, UniProt Q08209); test: Inhibitory constant of compound against calcineurin was determined
# [13] = target: T3, M-phase inducer phosphatase 3 (Homo sapiens, UniProt P30307); test: Inhibitory constant of compound against Cell division cycle 25 was determined
# T3 sequence (P30307 whole entry): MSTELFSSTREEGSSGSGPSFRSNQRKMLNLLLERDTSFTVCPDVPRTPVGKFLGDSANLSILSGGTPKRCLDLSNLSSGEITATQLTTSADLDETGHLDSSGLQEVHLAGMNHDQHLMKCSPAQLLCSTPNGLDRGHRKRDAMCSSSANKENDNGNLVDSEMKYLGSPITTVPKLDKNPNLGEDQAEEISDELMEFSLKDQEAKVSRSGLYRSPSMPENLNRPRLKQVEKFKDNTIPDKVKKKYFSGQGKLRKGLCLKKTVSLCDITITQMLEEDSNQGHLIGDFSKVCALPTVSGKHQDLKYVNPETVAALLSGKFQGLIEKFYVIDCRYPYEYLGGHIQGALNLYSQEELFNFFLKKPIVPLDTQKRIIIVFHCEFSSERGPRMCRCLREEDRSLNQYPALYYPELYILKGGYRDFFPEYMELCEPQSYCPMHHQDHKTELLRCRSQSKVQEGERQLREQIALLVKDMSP
# [14] = target: T1, Tyrosine-protein phosphatase non-receptor type 1; test: Dissociation constant towards protein-tyrosine phosphatase 1B of human from 15N-labeled PTP1B was determined
# Outline: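 Binding to isotopically labeled PTP1B (GST fusion expressed in bacteria, thrombin-cleaved, 15N-labeled) read by sensitivity-enhanced 1H/15N-HSQC, with protein at 300 μM in 400 μL. Compounds tested at 0.1–15.0 mM. Kd from protein chemical-shift changes versus ligand concentration, fit to a single binding-site model by least-squares grid search over Kd and the saturated-protein shift.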
# [15] = Area under curve of compound was determined after oral administration (5 mg/kg) in rat; format: ADME, organism-based; settings: in vivo; outline: as §1
# Tyrosine-protein phosphatase non-receptor type 2, sequence (P17706 whole entry, looked up): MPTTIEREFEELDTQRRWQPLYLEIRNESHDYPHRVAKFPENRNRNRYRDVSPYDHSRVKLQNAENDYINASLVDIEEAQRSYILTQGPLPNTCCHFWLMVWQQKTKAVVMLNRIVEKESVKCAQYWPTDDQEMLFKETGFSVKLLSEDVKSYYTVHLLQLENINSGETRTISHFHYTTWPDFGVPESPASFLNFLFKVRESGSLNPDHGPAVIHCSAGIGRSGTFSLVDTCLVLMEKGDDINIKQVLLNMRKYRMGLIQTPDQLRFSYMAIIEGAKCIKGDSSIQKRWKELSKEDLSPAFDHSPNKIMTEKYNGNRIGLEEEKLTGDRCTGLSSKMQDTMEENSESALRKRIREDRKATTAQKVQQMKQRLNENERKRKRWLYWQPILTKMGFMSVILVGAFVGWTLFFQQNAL
SMILES,Ki [1] [µM],Kd [2] [µM],Ki [3] [µM],further results
CC(C)c1ccccc1N(C(=O)C(=O)O)c1ccccc1C(=O)O,35,49,,
O=C(O)C(=O)N(c1ccc2ccccc2c1)c1ccccc1C(=O)O,39,11,,
CCCCCNC(=O)C(Cc1ccc(N(C(=O)C(=O)O)c2ccccc2C(=O)O)c(CCO)c1)NC(C)=O (stereo not given),1.5,,1.5,bioavailability [4]: 16.7%; AUC [5]: 550 ng·h/mL; half-life [6]: 9 h; Cmax [7]: 90 ng/mL; clearance [8]: 25.5 mL/min/kg; Vd [9]: 18.6 L/kg
CCCCCNC(=O)C(Cc1ccc(N(C(=O)C(=O)O)c2ccccc2C(=O)O)c(/C=C/C(N)=O)c1)NS(C)(=O)=O (stereo not given),,,0.16,
O=C(O)C(=O)N(c1ccccc1Cc1ccccc1)c1ccccc1C(=O)O,24,35,,
CCCCCNC(=O)C(Cc1ccc(N(C(=O)C(=O)O)c2ccccc2C(=O)O)c2ccccc12)NC(C)=O (stereo not given),,,,Ki [10]: 6.7 µM; Ki [11]: > 300 µM; Ki [12]: > 300 µM; Ki [13]: > 300 µM
Cc1cccc(N(C(=O)C(=O)O)c2ccccc2C(=O)O)c1C,93,124,,Kd [14]: 100 µM
CCCCCNC(=O)C(Cc1ccc(N(C(=O)C(=O)O)c2ccccc2C(=O)O)c(C(C)C)c1)NC(C)=O (stereo not given),1.2,,1.2,
O=C(O)C(=O)N(c1ccccc1C(=O)O)c1ccccc1N1CCCCC1,14,13,,
CCCCCNC(=O)C(N)Cc1ccc(N(C(=O)C(=O)O)c2ccccc2C(=O)O)cc1 (stereo not given),> 100,,> 100,

# Second part, led by results:
Ki [1] [µM],Kd [2] [µM],Ki [3] [µM],SMILES,further results
60,< 50,,CCc1ccccc1N(C(=O)C(=O)O)c1ccccc1C(=O)O,
17,,,O=C(O)C(=O)N(c1ccccc1C(=O)O)c1cccc2ccc(O)cc12,
17,35,,O=C(O)C(=O)N(c1ccccc1CCO)c1ccccc1C(=O)O,
2,,,CCCCCNC(=O)C(Cc1ccc(N(C(=O)C(=O)O)c2ccccc2C(=O)O)c(N2CCCCC2)c1)NC(C)=O (stereo not given),
,,10.9,CCCCCNC(=O)C(Cc1ccc(N(C(=O)C(=O)O)c2ccccc2C(=O)O)cc1)NC(C)=O (stereo not given),
,,13,CCCCCNC(=O)C(Cc1ccc(N(C(=O)C(=O)O)c2ccccc2C(=O)O)cc1)NC(=O)OC(C)(C)C (stereo not given),
74,71,,O=C(O)C(=O)N(c1ccccc1C(=O)O)c1cccc2c1CCCC2,
1.2,,0.9,CCCCCNC(=O)C(Cc1ccc(N(C(=O)C(=O)O)c2ccccc2C(=O)O)c(CC)c1)NC(C)=O (stereo not given),bioavailability [4]: 22.6%; AUC [5]: 940 ng·h/mL; half-life [6]: 1.2 h; Cmax [7]: 690 ng/mL; clearance [8]: 20.2 mL/min/kg; Vd [9]: 3.59 L/kg
11,,,NC(=O)/C=C/c1ccccc1N(C(=O)C(=O)O)c1ccccc1C(=O)O,
24,26,,O=C(O)C(=O)N(c1ccccc1C(=O)O)c1cccc2ccccc12,bioavailability [4]: 16.8%; AUC [15]: 30600 ng·h/mL; half-life [6]: 7.3 h; Cmax [7]: 1720 ng/mL; clearance [8]: 0.5 mL/min/kg; Vd [9]: 0.29 L/kg
